Calls of active or inactive are those of the source. The rule behind the calls is not given here.
What was measured:
Gamma-secretase = assay: Inhibition of gamma secretase in human SH-SY5Y cells by HTRF assay; type: cell-based
Mus musculus [1] = assay: Reduction in amyloid beta40 production in human betaAAP overexpressing YAC mouse forebrain at 3 mg/kg, po after 4 hrs relative to control; type: functional; parameters: scale not given: the % may be the effect or the level left
In short: (§1)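 APP-YAC transgenic mice overexpressing human βAPP; oral dosing as suspension in 0.5% methocel, 3 mg/kg (also 0.3 and 1 mg/kg for dose–response). Soluble Aβ(40) in forebrain measured 4 h post-dose; reduction expressed relative to vehicle-treated animals; ED50 from dose–response.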

[2] = Bioavailability in rat; type: ADME, organism-based; conditions: in vivo
[3] = Half life in dog; type: ADME, organism-based, Canis lupus familiaris; conditions: in vivo
Mus musculus [4] = assay: Reduction in amyloid beta40 production in po dosed human betaAAP overexpressing YAC mouse forebrain after 4 hrs; type: functional; conditions: Brain; in short: as §1
[5] = Bioavailability in rhesus monkey; type: ADME, organism-based, Macaca mulatta; conditions: in vivo
[6] = Inhibition of gamma secretase assessed as amyloid beta40 production
[7] = Bioavailability in dog; type: ADME, organism-based, Canis lupus familiaris; conditions: in vivo
[8] = Inhibition of gamma secretase assessed as amyloid beta42 production
[9] = Half life in rat; type: ADME, organism-based; conditions: in vivo
[10] = Half life in rhesus monkey; type: ADME, organism-based, Macaca mulatta; conditions: in vivo

IC50 (Gamma-secretase) [pM] | Structure (SMILES) | also measured
340 | O=S1(=O)N[C@@]2(CN1CC(F)(F)F)[C@@H]1CC[C@H]2Cc2ccc(-c3ncc(N4CCC(C(F)(F)F)CC4)s3)cc2C1 | 
70 | Cn1nc(-c2ccc3c(c2)C[C@H]2CC[C@@H](C3)[C@]23CN(CC(F)(F)F)S(=O)(=O)N3)cc1-c1ccc(Cl)cc1 | 
60 | Cn1nc(-c2ccc3c(c2)C[C@H]2CC[C@@H](C3)[C@]23CN(CC(F)(F)F)S(=O)(=O)N3)cc1-c1ccc(F)c(F)c1 | 
820 | O=S1(=O)N[C@@]2(CN1CC(F)(F)F)[C@@H]1CC[C@H]2Cc2ccc(-c3cn(-c4cccc(F)c4)cn3)cc2C1 | 
150 | O=S1(=O)N[C@@]2(CN1CC(F)(F)F)[C@@H]1CC[C@H]2Cc2ccc(-c3ncn(-c4ccc(F)cc4)n3)cc2C1 | 
410 | Cn1nc(-c2ccc3c(c2)C[C@H]2CC[C@@H](C3)[C@]23CN(CC(F)(F)F)S(=O)(=O)N3)cc1-c1ccc(Cl)c(Cl)c1 | 
170 | O=S1(=O)N[C@@]2(CN1CC(F)(F)F)[C@@H]1CC[C@H]2Cc2ccc(-c3cn(-c4ccccc4F)cn3)cc2C1 | 
1650 | Cn1nc(-c2ccc(F)cc2)cc1-c1ccc2c(c1)CC1CCC(C2)C12CN(CC(F)(F)F)S(=O)(=O)N2 (racemic) | 
30 | O=S1(=O)N[C@@]2(CN1CC(F)(F)F)[C@@H]1CC[C@H]2Cc2ccc(-c3cn(-c4ccc(F)cc4)cn3)cc2C1 | Activity (Mus musculus [1]): 66%
420 | O=S1(=O)N[C@@]2(CN1CC(F)(F)F)[C@@H]1CC[C@H]2Cc2ccc(-c3cn(-c4ccc(Cl)c(Cl)c4)cn3)cc2C1 | 
60 | Cn1nc(-c2ccc3c(c2)C[C@H]2CC[C@@H](C3)[C@]23CN(CC(F)(F)F)S(=O)(=O)N3)cc1-c1ccc(F)cc1 | bioavailability [2]: 35%; half-life [3]: > 10 h; ED50 (Mus musculus [4]): 1 mg/kg; bioavailability [5]: 45%; Activity [6]: Active; bioavailability [7]: 42%; Activity [8]: Active; half-life [9]: 2 h; half-life [10]: 16 h; Activity (Mus musculus [1]): 84%
60 | O=S1(=O)N[C@@]2(CN1CC(F)(F)F)[C@@H]1CC[C@H]2Cc2ccc(-c3cn(-c4ccc(F)cc4F)cn3)cc2C1 | 
80 | O=S1(=O)N[C@@]2(CN1CC(F)(F)F)[C@@H]1CC[C@H]2Cc2ccc(-c3cn(-c4ccc(Cl)cc4)cn3)cc2C1 | 
60 | Cn1nc(-c2ccc3c(c2)C[C@H]2CC[C@@H](C3)[C@]23CN(CC(F)(F)F)S(=O)(=O)N3)cc1-c1ccc(F)cc1F | 
240 | O=S1(=O)N[C@@]2(CN1CC(F)(F)F)[C@@H]1CC[C@H]2Cc2ccc(/C=C/CN3CCC(C(F)(F)F)CC3)cc2C1 | ED50 (Mus musculus [4]): 17 mg/kg
420 | O=S1(=O)N[C@@]2(CN1CC(F)(F)F)[C@@H]1CC[C@H]2Cc2ccc(-c3ncc(-c4ccc(F)cc4)s3)cc2C1 | 
210 | Cn1nc(-c2ccc3c(c2)CC2CCC(C3)C23CN(CC(F)(F)F)S(=O)(=O)N3)cc1-c1ccccc1F (racemic) | 
120 | O=S1(=O)N[C@@]2(CN1CC(F)(F)F)[C@@H]1CC[C@H]2Cc2ccc(-c3cn(-c4ccc(F)c(F)c4)cn3)cc2C1 | 
460 | Cn1nc(-c2ccc3c(c2)C[C@H]2CC[C@@H](C3)[C@]23CN(CC(F)(F)F)S(=O)(=O)N3)cc1-c1cccc(F)c1 (racemic) | 
